A short description of test [1]: Displacement of [3H]AMPA from AMPA receptor in rat cortical synaptosome. It is filed as tissue-based, Brain. The method, boiled down:
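Binding to rat cortical synaptosome membranes using 5 nM [3H]AMPA (45.5 Ci/mmol) as radioligand.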
Background: In a radioligand displacement assay an active substance lowers the binding of a labelled ligand.

A short description of test [2]: Displacement of [3H]KAIN from KA receptor in rat cortical synaptosome. The test is classed as tissue-based, Brain.
For a further test, the target named is Glutamate NMDA receptor. Kind of test: Displacement of [3H]CGP39653 from NMDA receptor in rat cortical synaptosome. It is filed as tissue-based, Brain.
For test [3], the target named is Glutamate NMDA receptor; Grin1/Grin2b (Rattus norvegicus) (UniProt P35439+Q00960). The experiment in a line: Activity at rat recombinant NR1/NR2B receptor expressed in Xenopus oocytes by two voltage clamp electrophysiology relative to glutamate. It is filed as cell-based. The conditions noted are these: Oocyte. The method, boiled down:
(§1)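 Two-electrode voltage clamp on Xenopus oocytes injected with cRNA for NR1 plus the named NR2 subunit. Holding potential −60 to −40 mV. Continuous perfusion at 23 °C with 90 NaCl, 0.5 BaCl2, 1 KCl, 0.01 EDTA, 10 HEPES (mM), pH 7.6, with 20 μM glycine present throughout. Concentration–response data from each oocyte fitted to the Hill equation; mean ± SEM of logEC50 and nH. Relative Imax = fitted agonist Imax / maximal glutamate response in the same recording.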

For test [4], the target named is Glutamate NMDA receptor; Grin1/Grin2c (Rattus norvegicus, UniProt P35439+Q00961). The experiment in a line: Activity at rat recombinant NR1/NR2C receptor expressed in Xenopus oocytes assessed as effect on glutamate-induced current by two voltage clamp electrophysiology. The test is classed as cell-based, Oocyte. The method, boiled down:
(§2)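 Two-electrode voltage clamp on Xenopus oocytes injected with cRNA for NR1 plus the named NR2 subunit. Holding potential −60 to −40 mV. Continuous perfusion at 23 °C with 90 NaCl, 0.5 BaCl2, 1 KCl, 0.01 EDTA, 10 HEPES (mM), pH 7.6, with 20 μM glycine present throughout. Concentration–response data from each oocyte fitted to the Hill equation; mean ± SEM of logEC50 and nH.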

The target of test [5] is Ionotropic glutamate receptor NMDA 1/2D (Rattus norvegicus) (UniProt P35439+Q62645). The experiment in a line: Activity at rat NR1/NR2D receptor expressed in Xenopus oocytes by two voltage clamp electrophysiology relative to glutamate. The test is classed as cell-based. The conditions noted are these: Oocyte. The method, boiled down: as §1
For test [6], the target named is Glutamate NMDA receptor; Grin1/Grin2a (Rattus norvegicus, UniProt P35439+Q00959). The experiment in a line: (§3) Activity at rat recombinant NR1/NR2A receptor expressed in Xenopus oocytes assessed as effect on glutamate-induced current by two voltage clamp electrophysiology. It is filed as cell-based, Oocyte. The method, boiled down:
as §2

Test [7] concerns the target Ionotropic glutamate receptor NMDA 1/2D (Rattus norvegicus, UniProt P35439+Q62645). The experiment in a line: Activity at rat NR1/NR2D receptor expressed in Xenopus oocytes assessed as effect on glutamate-induced current by two voltage clamp electrophysiology. It is filed as cell-based, Oocyte. The method, boiled down: as §2
Test [8] concerns the target T1, Glutamate NMDA receptor; Grin1/Grin2a (Rattus norvegicus) (UniProt P35439+Q00959). The experiment in a line: Activity at rat recombinant NR1/NR2A receptor expressed in Xenopus oocytes by two voltage clamp electrophysiology relative to glutamate. The test is classed as cell-based. The conditions noted are these: Oocyte. A digest of the protocol: as §1
Test [9] deals with Glutamate NMDA receptor; Grin1/Grin2c (Rattus norvegicus) (UniProt P35439+Q00961). The experiment in a line: Activity at rat recombinant NR1/NR2C receptor expressed in Xenopus oocytes by two voltage clamp electrophysiology relative to glutamate. The test is classed as cell-based. To be noted: Oocyte. The method, boiled down:
as §1

Test [10] has as its target Glutamate NMDA receptor; Grin1/Grin2b (Rattus norvegicus, UniProt P35439+Q00960). The experiment in a line: Activity at rat recombinant NR1/NR2B receptor expressed in Xenopus oocytes assessed as effect on glutamate-induced current by two voltage clamp electrophysiology. It is filed as cell-based, Oocyte. A digest of the protocol:
as §2

The target in test [11] is T1, Glutamate NMDA receptor; Grin1/Grin2a (Rattus norvegicus). Described as §3. The test is classed as cell-based. To be noted: Oocyte. A digest of the protocol: as §2

pEC50, pIC50, pKi: −log10 of the molar value. Activity calls are given as the source filed them. The calls are words filed in the database; no cut-off is given here.

Turning to `CC(C)c1cnn(O)c1C(N)C(=O)O` (racemic), the negative logarithm of the IC50 (pIC50) in [1] and in [2] was less than 4.00 throughout. Moreover, on Glutamate NMDA receptor, the pKi was 4.70.
Regarding `NC(C(=O)O)c1c(Cl)cnn1O` (racemic), the Imax in [3] worked out at 0.29; in test [5], 0.73; in test [8], 0.07; in test [9], 0.55. In addition, the negative-log IC50 (pIC50) in test [1] and in test [2] was less than 4.00 each time. On Glutamate NMDA receptor, this compound gave a negative logarithm of the Ki (pKi) of 5.54. The pEC50 in test [4] is 3.59; in test [6] it was 3.25; in test [7], 3.82; in [10], 3.83.
`Cc1cnn(O)c1[C@@H](N)C(=O)O`: the Imax in [3] is 0.23. Moreover, the pIC50 in [1] and in test [2] was less than 4.00 each time. This compound had a negative logarithm of the Ki (pKi) on Glutamate NMDA receptor of 5.66. In test [10], the pEC50 was 4.44.
As for `CCc1cnn(O)c1[C@@H](N)C(=O)O`, in test [3], the Imax is 0.46. Besides, the pIC50 in test [1] and in test [2] was less than 4.00 in each case. Further, on Glutamate NMDA receptor, the pKi was 5.36. In addition, in test [10], the negative-log EC50 (pEC50) was 4.47.
Turning to `N[C@H](C(=O)O)c1c(Cl)cnn1O`, the pIC50 in [1] and in test [2] was less than 4.00 each time. The same compound showed a negative-log Ki (pKi) at Glutamate NMDA receptor of 4.60.
For `CN[C@H](CC(=O)O)C(=O)O` [N-METHYL-D-ASPARTIC ACID (NMDA)], the Imax in test [3] came to 0.77; in test [5], 0.8; in test [8], 0.9; in test [9], 0.73. Besides, the pEC50 in [4] was 4.64; in test [6], 4.12; in test [7], 5.08; in [10], 4.66.
Take `N[C@@H](C(=O)O)c1c(Cl)cnn1O`: in test [3], the Imax was determined as 0.33. The compound further had a pKi on Glutamate NMDA receptor of 5.54. Moreover, the pEC50 in test [10] was 4.24.
`CCc1cnn(O)c1C(N)C(=O)O` (racemic): the Imax was found to be 0.45 in test [3], 0.7 in test [5], 0.05 in [8] and 0.52 in [9]. The pIC50 in test [1] and in [2] was less than 4.00 in each case. Further, the pKi on Glutamate NMDA receptor is 4.89. For the same compound, the pEC50 was 4.04 in test [4], 4.33 in test [6], 4.37 in test [7] and 4.17 in test [10].
Turning to `CCc1cnn(O)c1[C@H](N)C(=O)O`, the pIC50 in test [1] and in test [2] was less than 4.00 in each case. This compound also showed a negative-log Ki (pKi) at Glutamate NMDA receptor of less than 4.00.
For `Cc1cnn(O)c1C(N)C(=O)O` (racemic), the negative logarithm of the IC50 (pIC50) in test [1] and in test [2] was less than 4.00 each time. Besides, the negative-log Ki (pKi) on Glutamate NMDA receptor is 4.66.
In the case of `N[C@@H](C(=O)O)c1ccnn1O`, the Imax in test [3] is 0.61. Also, the negative logarithm of the IC50 (pIC50) in test [1] and in [2] was less than 4.00 in each case. Besides, the pKi on Glutamate NMDA receptor was 5.66. Besides, in [10], the pEC50 was 4.85.
For the compound `CC(C)c1cnn(O)c1[C@H](N)C(=O)O`, the pIC50 in test [1] and in test [2] was less than 4.00 throughout. This compound had a pKi at Glutamate NMDA receptor of less than 4.00.
Turning to `CCCc1cnn(O)c1C(N)C(=O)O` (racemic), the Imax was determined as 0.06 in test [3], 0.37 in test [5] and 0.22 in test [9]. In addition, the negative logarithm of the IC50 (pIC50) in [1] and in test [2] was less than 4.00 each time. The compound further showed a pKi at Glutamate NMDA receptor of 4.85. Moreover, the values for the negative logarithm of the EC50 (pEC50) in [4], in test [7] and in test [10] were 3.37, 3.82 and 3.98, respectively. Also, the outcome in [11] and in test [8] was inactive.
Turning to `CCCc1cnn(O)c1[C@@H](N)C(=O)O`, the Imax in test [3] is 0.09. Besides, the negative-log IC50 (pIC50) in [1] and in test [2] was less than 4.00 in each case. The compound further had a negative-log Ki (pKi) at Glutamate NMDA receptor of 5.16. In addition, the negative logarithm of the EC50 (pEC50) in test [10] was 4.20.
`CC(C)c1cnn(O)c1[C@@H](N)C(=O)O`: the negative-log IC50 (pIC50) in [1] and in test [2] was less than 4.00 in each case. Besides, the negative logarithm of the Ki (pKi) on Glutamate NMDA receptor is 4.89.
For the compound `CCCc1cnn(O)c1[C@H](N)C(=O)O`, the pIC50 in [1] and in test [2] was less than 4.00 each time. At Glutamate NMDA receptor, this compound showed a pKi of less than 4.00.
As to `Cc1cnn(O)c1[C@H](N)C(=O)O`, the negative logarithm of the IC50 (pIC50) in [1] and in [2] was less than 4.00 each time. This compound also showed a pKi on Glutamate NMDA receptor of less than 4.00.
As to `NC(C(=O)O)c1ccnn1O` (racemic), the values for the Imax in [3], in [8] and in test [9] were 0.58, 0.45 and 0.52, respectively. Also, the pIC50 in [1] and in test [2] was less than 4.00 throughout. At Glutamate NMDA receptor, the pKi was 5.00. Besides, the pEC50 in [4] is 4.27; in test [6], 4.09; in test [10] it was 4.32.
Consider `N[C@H](C(=O)O)c1ccnn1O`, for which the pIC50 in test [1] and in test [2] was less than 4.00 in each case. In addition, the negative logarithm of the Ki (pKi) at Glutamate NMDA receptor is less than 4.00.

What is called pIC50 is the negative decadic logarithm of the IC50, by convention in mol/L. Read a low pIC50 as a large IC50. As a reminder, the pKi is the Ki on a negative log10 scale, so that one unit is a factor of ten. As usually defined, the pEC50 is −log10 of the EC50, conventionally taken in molar units.

For the origin of these results see ChEMBL document CHEMBL1155079, “N-Hydroxypyrazolyl glycine derivatives as selective N-methyl-D-aspartic acid receptor ligands” (J Med Chem, 2008).
